Experimental data as given in ChEMBL document CHEMBL1151832, “Structure elucidation at the nanomole scale. 1. Trisoxazole macrolides and thiazole-containing cyclic peptides from the nudibranch Hexabranchus sanguineus” (2009).
Values after ≈ are worked out from the molar mass of the structure shown. Active and inactive are the calls of the source. No cut-off for these calls is given here.

What was measured:
Nakaseomyces glabratus = test: Antifungal activity against Candida glabrata clinical isolate by broth microdilution method; assay type: functional
How it was run: (§1)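 Isolates were maintained on Sabouraud dextrose agar at 30 °C, for 24 h (Candida) or 48 h (C. neoformans). Testing followed the NCCLS broth microdilution method, using 2-fold serial dilutions from DMSO stocks in RPMI-1640 buffered to pH 7.0 with 0.165 M MOPS. Final concentrations were 0.062–64 µg/mL, with amphotericin B as positive control. Replicates were run, and growth was read by OD600. MIC was the lowest concentration giving ≥90% inhibition.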

Candida albicans [1] = test: Antifungal activity against Candida albicans ATCC 14503 by broth microdilution method; assay type: functional
How it was run: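 C. albicans reference strain grown on Sabouraud dextrose agar at 30 °C for 24 h. NCCLS broth microdilution: 2-fold serial dilutions from DMSO stocks in RPMI-1640 buffered to pH 7.0 with 0.165 M MOPS. Final concentrations 0.062–64 µg/mL; amphotericin B control 0.0078–8 µg/mL. Tested in replicate; growth read as OD 600 nm; MIC = lowest concentration giving ≥90% growth inhibition.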

Cryptococcus neoformans = test: Antifungal activity against Cryptococcus neoformans var. grubii clinical isolate by broth microdilution method; assay type: functional
How it was run: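 Clinical isolate maintained on Sabouraud dextrose agar, 30 °C, 48 h. Susceptibility by NCCLS broth microdilution in RPMI-1640 with 0.165 M MOPS (pH 7.0), using 2-fold dilutions from DMSO stocks spanning 0.062–64 µg/mL final (amphotericin B control 0.0078–8 µg/mL). Replicate wells per run; OD 600 nm read-out; MIC endpoint is the lowest concentration with complete (≥90%) inhibition.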

Pichia kudriavzevii = test: Antifungal activity against fluconazole-resistant Candida krusei clinical isolate by broth microdilution method; assay type: functional, organism-based; how it was run: as §1
Cryptococcus gattii = test: Antifungal activity against Cryptococcus neoformans var. gattii clinical isolate by broth microdilution method; assay type: functional, organism-based; conditions: Cryptococcus bacillisporus; how it was run: as §1
Candida albicans [2] = test: Antifungal activity against fluconazole-resistant Candida albicans isolate UCDFR1 by broth microdilution method; assay type: functional, organism-based; how it was run: as §1
Candida albicans [3] = test: Antifungal activity against fluconazole-resistant Candida albicans isolate 96-489 by broth microdilution method

Compound | MIC (Nakaseomyces glabratus) | MIC (Candida albicans [1]) | MIC (Cryptococcus neoformans) | MIC (Pichia kudriavzevii) | MIC (Cryptococcus gattii) | MIC (Candida albicans [2]) | MIC (Candida albicans [3])
CO[C@H]([C@H](C)/C=C/N(C)C=O)[C@@H](C)C(=O)CC[C@H](C)[C@H](C[C@@H]1OC(=O)C[C@@H](O)CCC[C@H](O)[C@H](C)[C@H](OC)c2coc(n2)-c2coc(n2)-c2coc(n2)/C=C/CC[C@H]1C)OC | 0.125 µg/mL (≈ 0.146 µM) | 0.25 µg/mL (≈ 0.292 µM) | 0.5 µg/mL (≈ 0.585 µM) | – | – | – | –
CO[C@H]([C@H](C)/C=C/N(C)C=O)[C@@H](C)C(=O)CC[C@H](C)[C@H](C[C@@H]1OC(=O)C[C@@H](OC(N)=O)C[C@H](C)C[C@H](O)[C@H](C)[C@@H](O)c2coc(n2)-c2coc(n2)-c2coc(n2)/C=C/C[C@H](O)[C@H]1C)OC [9-O-DESMETHYL KABIRAMIDE B] | 1 µg/mL (≈ 1.09 µM) | 2 µg/mL (≈ 2.19 µM) | 2 µg/mL (≈ 2.19 µM) | inactive | inactive | inactive | inactive
C[C@@H]1[C@H](O)[C@@H](C)/C=C/C=C/C=C/C=C/C=C/C=C/C=C/[C@H](O[C@@H]2O[C@H](C)[C@@H](O)[C@H](N)[C@@H]2O)C[C@@H]2O[C@](O)(C[C@@H](O)C[C@@H](O)[C@H](O)CC[C@@H](O)C[C@@H](O)CC(=O)O[C@H]1C)C[C@H](O)[C@H]2C(=O)O [AMPHOTERICIN B] | 0.25 µg/mL (≈ 0.271 µM) | 0.016 µg/mL (≈ 0.0173 µM) | 0.016 µg/mL (≈ 0.0173 µM) | – | – | – | –
CO[C@H]([C@H](C)/C=C/N(C)C=O)[C@@H](C)C(=O)CC[C@H](C)[C@H](C[C@@H]1OC(=O)C[C@@H](OC(N)=O)C[C@H](C)C[C@H](O)[C@H](C)[C@@H](OC)c2coc(n2)-c2coc(n2)-c2coc(n2)/C=C/C[C@H](O)[C@H]1C)OC [KABIRAMIDE B] | 0.5 µg/mL (≈ 0.539 µM) | 0.5 µg/mL (≈ 0.539 µM) | 1 µg/mL (≈ 1.08 µM) | – | – | – | –
CO[C@H]([C@H](C)/C=C/N(C)C=O)[C@@H](C)C(=O)CC[C@H](C)[C@H](C[C@@H]1OC(=O)C[C@@H](OC(N)=O)C[C@H](C)C[C@H](O)[C@H](C)[C@@H](OC)c2coc(n2)-c2coc(n2)-c2coc(n2)/C=C/C[C@H](OC)[C@H]1C)OC [KABIRAMIDE C] | 0.25 µg/mL (≈ 0.265 µM) | 0.016 µg/mL (≈ 0.017 µM) | 0.125 µg/mL (≈ 0.133 µM) | Active | Active | Active | Active
